Experiments:
Experiment in all cases: concentration in plasma after dosing
Mouse [1] = conditions: dosed: 2,4-Dichlorophenoxyacetic acid, Male, B6C3F1
Mouse [2] = conditions: dosed: 2,4-Dichlorophenoxyacetic acid, 2.0 mg/kg, oral, Male, B6C3F1
Hamster = conditions: dosed: 2,4-Dichlorophenoxyacetic acid, 8.0 mg/kg, iv, Male, Syrian Golden
Procedure, shortened: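 Concentration-versus-time or amount-versus-time points were compiled from published in vivo toxicokinetic studies and from two structured collections. The studies were found by PubMed searching, classifier screening and manual review. Points were mostly digitised from plot screenshots with WebPlotDigitizer, otherwise copied from tables, and kept in the reported units. Dose, route, subject details and medium were curated by hand from each paper, and sampling and analytical methods follow each source and were often unreported.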

O=C(O)COc1ccc(Cl)cc1Cl [2,4-Dichlorophenoxyacetic acid]
concentration in plasma [ng/mL], Mouse [1]
Conditions | 1.0 mg/kg | 2.0 mg/kg | 5.2 mg/kg
0.25 h, iv | 6980 | – | –
0.25 h, oral | 1210 | 5300 | 16000
0.5 h, oral | 3030 | 3480 | 16800
1 h, iv | 2730 | – | –
2 h, oral | 486 | 2900 | 16000
2.5 h, iv | 951 | – | –
2.5 min, iv | 7580 | – | –
2.5 min, oral | 2070 | 3200 | –
3 h, oral | 470 | 1950 | 12800
4 h, iv | 1200 | – | –
4 h, oral | 164 | – | 6840
5 min, iv | 7190 | – | –
5 min, oral | 3130 | 5970 | 11300
6 h, iv | 235 | – | –
6 h, oral | 123 | 390 | 1250
8 h, oral | 120 | – | –
10 h, oral | – | – | 459
10 min, iv | 7290 | – | –
10 min, oral | 1360 | 5500 | –

concentration in plasma [ng/mL]
Conditions | 0.25 h | 0.5 h | 1 h | 2 h | 2.5 h | 2.5 min | 3 h | 5 min | 10 min | 20 min
Hamster | 36900 | 6320 | 939 | – | 351 | 113000 | – | – | – | 26600
Mouse [2] | 6770 | 6600 | – | 2620 | – | 6530 | 483 | 7270 | 7510 | –
